Active and inactive are the calls of the source. The rule behind the calls is not given here.
What was measured:
[1] = Displacement of [3H]-DTG from sigma 2 receptor from rat liver in presence of pantazocine
[2] = biological target: Sigma non-opioid intracellular receptor 1 (Cavia porcellus, UniProt Q60492); assay: Displacement of [3H]-pentazocine from sigma 1 receptor from guinea pig brain membrane
BXPC-3 [3] = assay: Drug uptake in human BxPC3 cells assessed as decrease drug uptake at 25 nM measured after 60 mins by flow cytometric analysis in presence of caveolin inhibitor Filipin 3; type: ADME, cell-based; details: bxpc-3, 1 h
Procedure, shortened: (§1)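 BxPC3 cells pretreated 60 min at 37 °C with phenylarsine oxide (10 µM; clathrin route) or Filipin III (5 µg/mL; caveolin route), or DMSO vehicle, then washed and resuspended in medium. Compound added at 25 nM; mean FL1 fluorescence read by flow cytometry in kinetic mode over 60 min, expressed as percent of maximum signal.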

BXPC-3 [4] = assay: Drug uptake in human BxPC3 cells assessed as decreased uptake at increasing cell density at 25 nM after 30 min by flow cytometric analysis; type: ADME, cell-based; details: bxpc-3, 0.5 h
Procedure, shortened: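 BxPC3 cells seeded at increasing densities to give subconfluent (dividing) through confluent (quiescent) cultures. Next day, cells treated with compound at 25 nM for 30 min at 37 °C, and fluorescence intensity measured by flow cytometry.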

BXPC-3 [5] = assay: Cellular uptake in human BxPC3 cells assessed as decrease drug uptake at 25 nM measured after 60 mins by flow cytometric analysis in presence of clathrin inhibitor phenylarsine oxide; type: ADME, cell-based; details: bxpc-3, 1 h; procedure, shortened: as §1
[6] = Selectivity ratio of IC50 for guinea pig brain sigma 1 receptor to IC50 for rat liver sigma 2 receptor
Procedure, shortened: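 Sigma-1 binding used (+)-[3H]-pentazocine (34 Ci/mmol); sigma-2 binding used [3H]-DTG (30 Ci/mmol), per the Matsumoto et al. method. IC50 taken from six to nine test concentrations in two or three experiments, each in duplicate.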

BXPC-3 [7] = assay: Cytotoxicity against human BxPC3 cells during nonproliferating stage assessed as decreased cell death at 100 uM after 18 hrs by crystal violet staining; type: functional, cell-based
Procedure, shortened: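 BxPC3 cells seeded at increasing densities (1 × 10^5 to 9 × 10^5) 24 h before treatment with 100 µM sigma-2 agonist. After 18 h, washed, fixed in 4% paraformaldehyde 30 min at 37 °C, crystal violet stained 15 min at 37 °C, and imaged by densitometry. Viability given as percent density relative to DMSO-treated cells.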

Sigma non-opioid intracellular receptor 1, sequence (Q60492 whole entry): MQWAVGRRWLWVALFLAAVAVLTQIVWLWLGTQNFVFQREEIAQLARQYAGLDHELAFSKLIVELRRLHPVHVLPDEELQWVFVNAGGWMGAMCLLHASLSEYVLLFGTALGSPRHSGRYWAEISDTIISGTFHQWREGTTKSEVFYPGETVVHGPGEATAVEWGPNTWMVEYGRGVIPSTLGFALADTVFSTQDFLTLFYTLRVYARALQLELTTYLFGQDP

Row | Compound | Ki [1] | Ki [2] | Drug uptake (BXPC-3 [3]) | Drug uptake (BXPC-3 [4]) | Drug uptake (BXPC-3 [5]) | Ratio Ki [6] | Activity (BXPC-3 [7])
1 | CN(C)c1cccc2c(S(=O)(=O)NCCOCCOc3cccc4c3CCCC4CCCN3CCN(C4CCCCC4)CC3)cccc12 (stereo not given) | 25.7 nM | 19.8 nM |  |  |  |  | 
2 | O=[N+]([O-])c1ccc(NCCCCCCOc2cccc3c2CCCC3CCCN2CCN(C3CCCCC3)CC2)c2nonc12 (stereo not given) | 10.8 nM | 78.7 nM | 50% | Not Active | 69% | 8 | 
3 | COc1cccc2c1CCCC2CCCN1CCN(C2CCCCC2)CC1 (stereo not given) | 0.68 nM |  |  |  |  |  | inactive
4 | Fc1cccc(F)c1[C@H]1CC[C@@H](N2CCN(C3CCCCC3)CC2)CC1 |  |  |  |  |  |  | inactive

Continued, in another order:

Row | Ki [1] | Ki [2] | Compound | Drug uptake (BXPC-3 [3]) | Drug uptake (BXPC-3 [4]) | Drug uptake (BXPC-3 [5]) | Ratio Ki [6] | Activity (BXPC-3 [7])
5 | 5020 nM | > 5000 nM | COc1cccc2c1CCCC2CCCN1CCN(C2CCN(CCCCCCNS(=O)(=O)c3cccc4c(N(C)C)cccc34)CC2)CC1 (stereo not given) |  |  |  |  | 
6 | 1720 nM | 2570 nM | COc1cccc2c1CCCC2CCCN1CCN(C2CCN(CCCCCCNc3ccc([N+](=O)[O-])c4nonc34)CC2)CC1 (stereo not given) |  |  |  |  | 
7 | 20.8 nM | 9.08 nM | CN(C)c1cccc2c(S(=O)(=O)NCCCCCCOc3cccc4c3CCCC4CCCN3CCN(C4CCCCC4)CC3)cccc12 (stereo not given) |  |  |  |  | 
8 | 39.3 nM | 96.2 nM | O=[N+]([O-])c1ccc(NCCOCCOc2cccc3c2CCCC3CCCN2CCN(C3CCCCC3)CC2)c2nonc12 (stereo not given) |  |  |  | 2.5 | 

— ChEMBL document CHEMBL1821615 (J Med Chem, 2011)
